# Screening results (PubChem)
# esBAF inh: blocks esBAF chromatin remodeling in mouse ES cells; Bmi1-luciferase knock-in reporter, 24 h; 100% = twice the neutral-well signal; hit rate 2% among 350,000; AID 602393; reporter increase, % at 12.5 µM; in the data active = activation above about 40%;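 also: a rise in the Bmi1 reporter signal indicates esBAF inhibition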
# ARFGAP1 inh: rat ARFGAP1 inhibition. Q62848. Arfgap1-stimulated ARF1 GTP hydrolysis, GDP FP detection. inhibition, % at 16.5 µM. hit rate 0.26% among 360,000. AID 651572;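 active = inhibition above a per-plate limit, mean inhibition of low control wells plus 3 SD, cut at about 25% in these data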
# Target sequence (Q62848 1-136 limits assumed): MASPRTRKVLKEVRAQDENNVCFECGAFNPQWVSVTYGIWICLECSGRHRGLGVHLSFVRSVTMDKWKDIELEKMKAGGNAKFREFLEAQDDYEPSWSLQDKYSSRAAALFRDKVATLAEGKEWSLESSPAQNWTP
#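 Assay system: purified rat His6-Arfgap1 residues 1-136 (GAP domain); Reagent: human Δ17 ARF1 bound to GTP; Dosing: 16.5 µM single point, 1.26% DMSO; Times: GTP hydrolysis reaction 2 h at 25 °C; Signal: FP, GDP Alexa 633 tracer displaced from anti-GDP antibody, 620/688 nm; Measure: % inhibition from polarization.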
# ASAP1 inh: ASAP1 ArfGAP inhibition | Q9ULH1 | ASAP1-stimulated ARF1 GTP hydrolysis, GDP FP detection | inhibition, % at 16.5 µM | hit rate 0.19% among 360,000; in the data active = inhibition above about 25%
# Target sequence (Q9ULH1 325-724 limits assumed): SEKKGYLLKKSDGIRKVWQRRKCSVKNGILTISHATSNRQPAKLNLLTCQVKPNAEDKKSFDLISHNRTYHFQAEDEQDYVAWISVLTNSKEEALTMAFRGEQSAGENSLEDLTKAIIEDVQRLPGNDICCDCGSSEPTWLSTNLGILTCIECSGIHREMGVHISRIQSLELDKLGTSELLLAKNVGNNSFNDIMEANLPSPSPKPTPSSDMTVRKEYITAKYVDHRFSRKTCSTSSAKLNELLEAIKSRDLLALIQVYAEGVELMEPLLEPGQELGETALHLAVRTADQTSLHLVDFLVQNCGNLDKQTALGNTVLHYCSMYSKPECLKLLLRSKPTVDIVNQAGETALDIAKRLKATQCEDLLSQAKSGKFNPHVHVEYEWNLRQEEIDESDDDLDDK
# SMARCA2 activ: SMARCA2 function activation, primary screen | MG213 cells, MMTV-luciferase reporter, dexamethasone, overnight | activation, % at 9.1 µM | hit rate 1% among 370,000; in the data active = activation above about 7.8%
# Ring1 derepress: de-represses Ring1 in mouse ESCs, confirming esBAF inhibition | shares compounds with esBAF inh | fold change at 33 µM | mouse ESC E14, Ring1 mRNA RT-qPCR fold change | AID 743176 | 550 tested, under 10 active;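 active = Ring1 gene expression raised more than 2-fold over untreated cells in both replicates at either tested dose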;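 also: Ring1 transcript normalised to actin housekeeping signal by TaqMan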
# esBAF Fgf4 qPCR: represses Fgf4 in mouse ESCs, confirming esBAF inhibition; shares compounds with esBAF inh; mouse ESC E14, Fgf4 mRNA qPCR fold change; hits give low values; Fgf4 expression fold change at 33 µM; hit rate 4% among 550; AID 743177;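 active = Fgf4 expression under 0.8 fold of control in both repeat measurements at one or both tested doses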;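 also: Fgf4 transcript normalised to actin in duplex TaqMan qPCR; cells exposed to compound for 24 h before lysis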
# Bmi1 derepress: confirmation of esBAF inhibitors: Bmi1 de-repression in mouse ESCs. shares compounds with esBAF inh. mouse ESE14 ES cells, Bmi1 mRNA qPCR fold; hits give high values. fold change at 33 µM. 550 tested, under 10 active. AID 743180;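 active = Bmi1 expression fold change above 6 at either tested concentration, seen in replicate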;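 also: higher fold means more Bmi1 de-repression and stronger esBAF inhibition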
# A549 cytotox: cytotoxicity in A549 cells; shares compounds with esBAF inh; plate reader; 550 tested, under 10 active; AID 743188; cell viability change % (negative = cytotoxic), % at 25 µM, hits read low; call rule not given here
# HepG2 tox SP: kills or reduces viability of HepG2 cells. shares compounds with esBAF inh. HepG2 cytotoxicity, plate reader; hits give low values. activity change, negative = inhibition, % at 25 µM. hit rate 4% among 550. AID 743189; in the data active = activity change below about -50%
# HEK293 tox SP: cytotoxicity in HEK293 cells. activity change, negative = inhibition, % at 25 µM, hits read low. plate reader. hit rate 3% among 550. shares compounds with esBAF inh; in the data active = activity change below about -38%, passing the limit was not always enough
# ASAP1 GAP conf: confirmation of human ASAP1 inhibitors | inhibition, % at 16.5 µM | ASAP1-stimulated Arf1 GTPase, GDP fluorescence polarization | hit rate 37% among 620 | AID 624431 | shares compounds with ASAP1 inh;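 active = mean inhibition over triplicates exceeds the hit threshold derived for the earlier primary screening run, cut at about 25% in these data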
# A number is an active result; i = inactive; nt = no result shown. Shown are actives, neighbours in structure and some others; about 2.6% of the full set was active somewhere.
SMILES,esBAF inh,ARFGAP1 inh,ASAP1 inh,SMARCA2 activ,others
Cc1nc2c(c(C)nn2-c2ccccc2)c(C)c1CCC(=O)N1CCC2(CC1)OCCO2,55,nt,nt,nt,
O=C(O)[C@@H]1[C@@H](CO)[C@@H]2Cn3c(ccc(-c4ccncc4)c3=O)[C@H]1N2S(=O)(=O)c1ccccc1F,i,nt,nt,nt,
N#Cc1cc2c(nc1SCC(=O)Nc1cc(Cl)ccc1Cl)C1CCN2CC1,58,i,i,i,
CCC(=Nc1ccccc1N)c1c(O)[nH]c(=O)[nH]c1=O,51,i,i,i,
COc1ccc(-c2cc(C(=O)N3CCC4(CC3)OCCO4)c3ccccc3n2)cc1,41,i,i,i,
COc1cccc(-c2ccc3n(c2=O)C[C@H]2[C@H](CO)[C@@H](C(=O)O)[C@@H]3N2Cc2ccccc2F)c1,i,nt,nt,nt,
CCC(C)C1NC(=O)C(NC(=O)C(CC(C)C)N(C)C(=O)C2CCCN2C(=O)C(C)O)C(C)OC(=O)C(Cc2ccc(OC)cc2)N(C)C(=O)C2CCCN2C(=O)C(CC(C)C)NC(=O)[C@H](C)C(=O)[C@H](C(C)C)OC(=O)CC1O (some centres undefined),nt,i,27,i,ASAP1 GAP conf=i
COc1ccc(C(C)=O)cc1CC(C(=O)c1ccc(C)cc1)N(C)C (centres undefined),nt,i,i,i,
Cc1nc2c(-c3ccccc3)c(C)nn2c(C)c1CCC(=O)N1CCC2(CC1)OCCO2,i,i,i,i,
c1ccc(-c2ccc3c(c2)CNCc2cnnn2-3)cc1,i,i,i,i,
S=C=Nc1cccc(C2(N3CCCCC3)CCCCC2)c1,i,i,i,11,
COc1ccc(-c2cc(=NCCC(=O)O)c3cc(C)ccc3o2)cc1,69,i,i,i,
CN1C(=O)C(=Cc2ccccc2OCc2ccccc2Cl)C(=O)N(C)C1=O,nt,i,i,i,
Nc1c(C(=O)NCc2ccco2)c2nc3ccccc3nc2n1Cc1ccccc1,nt,i,i,i,
CC1(C)CN=C(NCc2ccccc2)S1,i,i,i,i,
Nc1c(C(=O)NCc2ccco2)c2nc3ccccc3nc2n1Cc1ccc(F)cc1,i,i,32,i,ASAP1 GAP conf=i
Cc1ccc2c(c1N)C(=O)c1ccccc1C2=O,55,i,i,i,
CC(=O)OC1CC(OC2C(O)CC(OC3C(O)CC(OC4CCC5(C)C(CCC6C5CCC5(C)C(C7=CC(=O)OC7)CCC65O)C4)OC3C)OC2C)OC(C)C1OC1OC(CO)C(O)C(O)C1O (centres undefined),nt,i,i,i,
CC(=O)OC1CC[C@]2(C#N)[C@H]3CC[C@]4(C)[C@H](C5C=CC(=O)O5)CCC4(O)C3CCC2(O)C1 (some centres undefined),i,i,i,7.8,
COC(=O)[C@H]1[C@H](CO)[C@H]2Cn3c(ccc(-c4ccccc4)c3=O)[C@@H]1N2CC1CCOCC1,i,nt,nt,nt,
NCC(=O)c1ccccc1,67,i,i,i,
CC=Cc1ccc2n(c1=O)C[C@@H]1[C@@H](CO)[C@H](C(=O)O)[C@H]2N1S(=O)(=O)c1ccccc1F (mixture of isomers),i,nt,nt,nt,
COc1ccc(C#Cc2ccc([C@@H]3[C@@H](CO)N4CCCCN(C(=O)Cc5ccccc5)C[C@@H]34)cc2)cc1,i,nt,nt,nt,
CCC(=NCCc1ccccc1)c1c(O)[nH]c(=O)[nH]c1=O,nt,i,i,i,
CCCCCn1c(=O)c(C(=O)Nc2ccccc2Cl)c(O)c2ccccc21,100,i,i,i,Ring1 derepress=i;esBAF Fgf4 qPCR=i;Bmi1 derepress=i;A549 cytotox=i;HepG2 tox SP=i;HEK293 tox SP=i
SMILES,esBAF inh,ARFGAP1 inh,ASAP1 inh,SMARCA2 activ,others
CCC(=O)N1[C@@H]2c3ccc(-c4cccc(F)c4)c(=O)n3C[C@H]1[C@H](CO)[C@H]2C(=O)OC,i,nt,nt,nt,
CCSC(=O)N1CCCCCC1,i,i,i,7.8,
CC(C)CC#Cc1ccc([C@@H]2[C@H](CO)N3CCCCN(C(=O)Cc4ccccn4)C[C@@H]23)cc1,i,nt,nt,nt,
COc1ccc(C(C)=O)cc1CC(C(=O)c1ccccc1)N(C)C (centres undefined),41,i,i,i,
CN1C(=O)C(=Cc2c(OCc3cnc(Cl)s3)ccc3ccccc23)C(=O)N(C)C1=O,50,i,i,i,
COC(=O)c1nc(-c2ccc3c(n2)C(=O)C(N)=C(OC)C3=O)c(N)c(-c2ccc(OC)c(OC)c2O)c1C,i,i,31,i,
CCN1C(=O)C(=C/C=C/c2ccco2)C(=O)N(CC)C1=S,nt,i,28,i,ASAP1 GAP conf=i
O=C(C1CCN(c2nc3ccc(Br)cc3s2)CC1)N1CCC2(CC1)OCCO2,64,i,i,i,
COC(=O)C[C@@H]1CC[C@H]2NC[C@@H](O)COC[C@@H]2O1,i,nt,nt,nt,
c1cc2c(cc1-c1ccc3c(c1)OCO3)CNCc1cnnn1-2,51,i,i,i,
CC(C)N1C(=O)/C(=C/C=C/c2ccco2)C(=O)N(Cc2ccco2)C1=O,i,i,i,i,
Fc1cccc(-c2ccc3c(c2)CNCc2cnnn2-3)c1,43,i,i,i,
CN1C(=O)NC(=O)C(N=Nc2ccc(Cl)cc2)C1=O (centres undefined),42,i,i,i,
N#Cc1cc2c(nc1SCC(=O)Nc1ccc(Cl)cc1)C1CCN2CC1,46,i,i,i,
COc1ccc(-c2ccc3c(c2)CNCc2cnnn2-3)cc1,i,i,i,i,
O=C(N1CCCCCC1)N1CC1,i,i,i,i,
COc1cccc(-c2ccc3n(c2=O)C[C@@H]2[C@@H](CO)[C@H](C(=O)O)[C@H]3N2Cc2ccccc2F)c1,i,nt,nt,nt,
COCC(=O)N1[C@@H]2c3ccc(C4=CCCC4)c(=O)n3C[C@H]1[C@H](CO)[C@H]2C(=O)OC,i,nt,nt,nt,
O=C(O)[C@@H]1[C@@H](CO)[C@@H]2Cn3c(ccc(-c4cccnc4)c3=O)[C@H]1N2S(=O)(=O)c1ccccc1F,i,nt,nt,nt,
CC1(C)CN=C(Nc2nc3ccccc3s2)S1,50,i,i,i,
CC=Cc1ccc2n(c1=O)C[C@@H]1[C@@H](CO)[C@H](C(=O)OC)[C@H]2N1C(=O)CC (mixture of isomers),i,nt,nt,nt,
